Assay results reported in paper PMC9064050 (RSC Advances, 2019).

Experiments:
Aspergillus niger = assay: Kirby–Bauer agar disc diffusion; format: cell-based
In short: (§1)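 Kirby–Bauer disc diffusion on Mueller–Hinton agar (pH 7.2, autoclaved 121 °C for 15 min, ~4 mm deep, held 2–8 °C for 24 h). Plates spread with 24 h cultures. 6 mm discs loaded with 20 μL of 100 μM test compound. Bacteria incubated at 37 °C for 48 h; fungi at 22 °C for 7 days. Clear-zone diameter measured by ruler; % inhibition by eqn (20) against 6 mm control.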

Candida albicans = assay: Kirby–Bauer agar disc diffusion; format: cell-based
In short: as §1

Mucor indicus = assay: Kirby–Bauer agar disc diffusion; format: cell-based
In short: as §1

EB–DNA = details: at the concentration of 50 μM EB; cited from earlier work
Escherichia coli = assay: Kirby–Bauer agar disc diffusion; format: cell-based
In short: as §1

[1] = tested on: Salmonella enteric serovar typhi; assay: Kirby–Bauer agar disc diffusion; format: cell-based
In short: as §1

[2] = tested on: Chromobacterium violaceum; assay: Kirby–Bauer agar disc diffusion; format: cell-based
In short: as §1

Pseudomonas aeruginosa = assay: Kirby–Bauer agar disc diffusion; format: cell-based
In short: as §1

Shigella flexneri = assay: Kirby–Bauer agar disc diffusion; format: cell-based
In short: as §1

Staphylococcus aureus = assay: Kirby–Bauer agar disc diffusion; format: cell-based
In short: as §1

Bacillus cereus = assay: Kirby–Bauer agar disc diffusion; format: cell-based
In short: as §1

human lung cancer (A549) = assay: In vitro anticancer MTT assay; format: cell-based; details: 50% cell death following 72 h exposure
In short: (§2)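 MTT viability: cells seeded at 1 × 10^5 per well and incubated 24 h at 37 °C, 5% CO2. Treated with test compound at 10–100 μg mL−1 (from DMSO). Medium removed, wells PBS-washed, RPMI-1640 plus MTT (5 mg mL−1 solution) added for 4 h at 37 °C. Formazan dissolved in DMSO, read at 570 nm. Triplicate wells; IC50 from % viability; cisplatin as reference.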

liver cancer (HepG2) = assay: In vitro anticancer MTT assay; format: cell-based, human; details: 50% cell death following 72 h exposure
In short: as §2

breast (MCF-7) = assay: In vitro anticancer MTT assay; format: cell-based, human; details: 50% cell death following 72 h exposure
In short: as §2

[3] = tested on: normal human dermal fibroblast (NHDF); assay: MTT assay on normal cells; format: cell-based; details: normal cell line; 50% cell death following 72 h exposure
In short: as §2

Question: For `CC(=O)N1CCN(c2ccc(OCC3COC(Cn4ccnc4)(c4ccc(Cl)cc4Cl)O3)cc2)CC1` (stereo not shown) [Ketokonazole, ketokonazole], which zone of inhibition at 100 µM (Aspergillus niger; Aspergillus niger, read-out: diameter of clear zone inhibition) is on record?
Answer: 16 mm

Question: What about the inhibition% (Aspergillus niger; H = Aspergillus niger, eqn (20)) of the same molecule?
Answer: 63%

Question: And the zone of inhibition at 100 µM (Candida albicans; Candida albicans, read-out: diameter of clear zone inhibition)?
Answer: 18 mm

Question: What about the inhibition% (Candida albicans; I = Candida albicans, eqn (20)) of the same molecule?
Answer: 67%

Question: And the inhibition% (Mucor indicus; J = Mucor indicus, eqn (20))?
Answer: 67%

Question: What about the zone of inhibition at 100 µM (Mucor indicus; Mucor indicus, read-out: diameter of clear zone inhibition) of the same molecule?
Answer: 18 mm

Question: Which “KEB (binding constant of EB to DNA)” value (EB–DNA) does the source give for `CC[n+]1c(-c2ccccc2)c2cc(N)ccc2c2ccc(N)cc21` [EB, ethidium bromide] here?
Answer: 10^7 M^−1

Question: Which inhibition% (Escherichia coli; A = (−) Escherichia coli, from zone diameter, eqn (20)) does the source give for `[H]/N=C(/N)N[C@H]1[C@H](O)[C@@H](O)[C@H](O[C@@H]2O[C@@H](C)[C@](O)(C=O)[C@H]2O[C@@H]2O[C@@H](CO)[C@H](O)[C@@H](O)[C@@H]2NC)[C@@H](N/C(N)=N\[H])[C@@H]1O` [Streptomycin, streptomycin] here?
Answer: 75%

Question: What about the zone of inhibition at 100 µM (Escherichia coli; Escherichia coli, read-out: diameter of clear zone inhibition) of the same molecule?
Answer: 24 mm

Question: And the inhibition% ([1]; B = (−)Salmonella enteric serovar typhi, eqn (20))?
Answer: 77%

Question: What about the zone of inhibition at 100 µM ([1]; Salmonella, TYPHI, read-out: diameter of clear zone inhibition) of the same molecule?
Answer: 26 mm

Question: What about the inhibition% ([2]; C = (−)Chromobacterium violaceum, eqn (20)) of the same molecule?
Answer: 75%

Question: What about the zone of inhibition at 100 µM ([2]; Chromobacterium violaceum, read-out: diameter of clear zone inhibition) of the same molecule?
Answer: 24 mm

Question: What about the inhibition% (Pseudomonas aeruginosa; D = (−)Pseudomonas aeruginosa, eqn (20)) of the same molecule?
Answer: 71%

Question: What about the zone of inhibition at 100 µM (Pseudomonas aeruginosa; Pseudomonas aeruginosa, read-out: diameter of clear zone inhibition) of the same molecule?
Answer: 21 mm

Question: What about the inhibition% (Shigella flexneri; E = (−)Shigella flexneri, eqn (20)) of the same molecule?
Answer: 76%

Question: What about the zone of inhibition at 100 µM (Shigella flexneri; Shigella flexneri, read-out: diameter of clear zone inhibition) of the same molecule?
Answer: 25 mm

Question: What about the inhibition% (Staphylococcus aureus; F = (+)Staphylococcus aureus, eqn (20)) of the same molecule?
Answer: 71%

Question: What about the zone of inhibition at 100 µM (Staphylococcus aureus; Staphylococcus aureus, read-out: diameter of clear zone inhibition) of the same molecule?
Answer: 21 mm

Question: What about the zone of inhibition at 100 µM (Bacillus cereus; Bacillus cereus, read-out: diameter of clear zone inhibition) of the same molecule?
Answer: 21 mm

Question: And the inhibition% (Bacillus cereus; G = (+)Bacillus cereus, eqn (20))?
Answer: 71%

Question: Which “IC50 A549” value (human lung cancer (A549)) does the source give for `N.N.[Cl][Pt][Cl]` [Cisplatin, cisplatin] here?
Answer: 09.62 µg/mL

Question: And the “IC50 HepG2” value (liver cancer (HepG2))?
Answer: 06.94 µg/mL

Question: And the “IC50 MCF-7” value (breast (MCF-7))?
Answer: 06.11 µg/mL

Question: What about the “IC50 NHDF” value [3] of the same molecule?
Answer: 08.08 µg/mL
